The values that follow come from ChEMBL document CHEMBL3351571, “Peptidomimetics of Arg-Phe-NH2 as small molecule agonists of Mas-related gene C (MrgC) receptors” (Bioorg Med Chem, 2014).

Each structure is given as a SMILES string. Active and inactive are the calls of the source. The rule behind the calls is not given here. Square brackets hold non-standard residues; d marks the D form. Peptide text beside a SMILES is read from it. dPhe(4-guanidino) = N=C(N)Nc1ccc(C[C@@H](N)C(=O)O)cc1; Phe(4-guanidino) = N=C(N)Nc1ccc(C[C@H](N)C(=O)O)cc1

Assay type in all cases: cell-based
Test [1] has as its target T1, Mas-related G-protein coupled receptor member X1 (Homo sapiens, UniProt Q96LB2). As to the kind of experiment: Agonist activity at human MrgX1 transfected in HEK293 cells by FLIPR assay. Summed up: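 Human MrgX1 stably expressed in HEK293 cells, plated at 25,000 cells/well 2 days before imaging. Cells loaded with 2 μM Fluo 4AM plus 1% Trypan Red in HBSS for 50 min at 37°C, then equilibrated 10 min at room temperature. Serial dilutions in HBSS added alongside BAM 8-22 (positive) and HBSS (negative) controls.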

The target of test [2] is T2, Mas-related G-protein coupled receptor member X1 (Rattus norvegicus, UniProt Q8R4G1).
T2 sequence (Q8R4G1 whole entry): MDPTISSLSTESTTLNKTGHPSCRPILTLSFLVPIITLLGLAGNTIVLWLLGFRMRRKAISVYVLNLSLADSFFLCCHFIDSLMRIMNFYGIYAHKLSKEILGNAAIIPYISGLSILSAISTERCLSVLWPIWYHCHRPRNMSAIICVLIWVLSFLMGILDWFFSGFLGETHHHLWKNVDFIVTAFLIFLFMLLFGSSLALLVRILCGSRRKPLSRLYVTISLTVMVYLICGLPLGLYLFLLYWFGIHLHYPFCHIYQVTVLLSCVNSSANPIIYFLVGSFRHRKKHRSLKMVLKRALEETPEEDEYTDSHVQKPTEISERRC
Briefly: Agonist activity at rat MrgX1 transfected in HEK293 cells by FLIPR assay. A digest of the protocol:
(§1)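 Rodent Mrg receptors were transiently transfected into HEK293 or KNRK cells, which were plated at 25,000 cells/well and imaged 2 days later. Cells were loaded with 2 μM Fluo 4AM and 1% Trypan Red in HBSS for 50 min at 37°C, then held 10 min at room temperature.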

Test [3] has as its target T3, Mas-related G-protein coupled receptor member X1 (Mus musculus, UniProt Q8CIP3).
T3 sequence (Q8CIP3 whole entry): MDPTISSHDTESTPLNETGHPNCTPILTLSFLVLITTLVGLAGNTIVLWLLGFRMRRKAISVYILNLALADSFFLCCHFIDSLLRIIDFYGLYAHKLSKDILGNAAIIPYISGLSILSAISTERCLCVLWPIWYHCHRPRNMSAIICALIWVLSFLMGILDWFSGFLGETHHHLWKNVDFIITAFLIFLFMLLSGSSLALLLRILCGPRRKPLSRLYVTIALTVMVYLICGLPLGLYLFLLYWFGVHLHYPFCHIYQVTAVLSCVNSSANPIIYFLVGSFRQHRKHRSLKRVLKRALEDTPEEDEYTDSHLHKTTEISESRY
Briefly: Agonist activity at mouse MrgC11 transfected in HEK293 cells by FLIPR assay. A digest of the protocol:
as §1

Test [4] has as its target T1, Mas-related G-protein coupled receptor member X1. Briefly: Antagonist activity at human MrgX1 transfected in HEK293 cells at 200 uM by FLIPR assay.

T1 sequence (Q96LB2 whole entry): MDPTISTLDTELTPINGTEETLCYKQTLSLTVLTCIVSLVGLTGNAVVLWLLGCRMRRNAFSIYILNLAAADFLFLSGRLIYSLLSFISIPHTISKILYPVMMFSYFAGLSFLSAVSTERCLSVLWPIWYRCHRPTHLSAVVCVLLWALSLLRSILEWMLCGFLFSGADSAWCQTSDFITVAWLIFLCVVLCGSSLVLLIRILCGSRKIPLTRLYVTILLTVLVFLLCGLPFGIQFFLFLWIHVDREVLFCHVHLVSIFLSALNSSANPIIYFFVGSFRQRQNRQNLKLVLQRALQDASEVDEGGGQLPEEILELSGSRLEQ

Consider `N=C(N)Nc1ccc(C[C@@H](N)C(=O)N[C@@H](Cc2ccccc2)C(N)=O)cc1` (H-[dPhe(4-guanidino)]-Phe-NH2), for which the results for the EC50 in test [1], in test [2] and in test [3] were more than 100 µM, 0.631 µM and 1.26 µM, respectively. Also, the result in test [4] was inactive.
Regarding `COc1ccc(-c2ccc(C(=O)Nc3cccc(Cn4ncc(N5CCNCC5)cc4=O)c3C)cc2)cn1`, the 50% effective concentration (EC50) was 0.0251 µM in test [1], more than 2 µM in test [2] and more than 2 µM in test [3].
With `N=C(N)N1CCC(C(N)C(=O)N[C@@H](Cc2ccccc2)C(N)=O)CC1` (some centres undefined), the concentration giving a half-maximal response (EC50) in test [1] was more than 100 µM; in test [2] it was 3.98 µM; in test [3], 0.794 µM.
Taken in the same sequence, the figures for `N=C(N)N[C@@H]1CN[C@H](C(=O)N[C@@H](Cc2ccccc2)C(N)=O)C1` were more than 100 µM, more than 100 µM and 7.94 µM.
With `N=C(N)Nc1ccc(C[C@H](N)C(=O)N[C@@H](Cc2ccccc2)C(N)=O)cc1` (H-[Phe(4-guanidino)]-Phe-NH2), the EC50 was more than 100 µM in test [1], 50.1 µM in test [2] and 15.8 µM in test [3].
For `N=C(N)NC[C@@H]1CN[C@H](C(=O)N[C@@H](Cc2ccccc2)C(N)=O)C1`, the values for the EC50 in test [1], in test [2] and in test [3] were more than 100 µM, more than 100 µM and 0.501 µM, respectively.

What is called EC50 is the concentration that produces a half-maximal response. High values mean a need for much substance, low ones an effect from little substance.
